Reference: ChEMBL document CHEMBL4177746, “Discovery of orally efficacious RORγt inverse agonists. Part 2: Design, synthesis, and biological evaluation of novel tetrahydroisoquinoline derivatives” (Bioorg Med Chem, 2018)

Key:
[1] = Cmax in Balb/c mouse at 30 mg/kg, po; assay type: ADME, organism-based; parameters: dose 30 mg/kg, route oral; settings: in vivo
Summary of the method: (§1)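 Male Balb/c mice, 7 weeks old, received intradermal ear injection of recombinant mouse IL-23 (500 ng/10 μL PBS) under isoflurane. Compound was suspended in 0.5% methylcellulose and given orally at 3, 10 or 30 mg/kg, 30 min before and 8 h after IL-23. Plasma concentration was measured in parallel with the PD assay, giving Cmax and […].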

[2] = AUC (0 to 24 hrs) in Balb/c mouse at 3 mg/kg, po; assay type: ADME, organism-based; parameters: dose 3 mg/kg, time < 24 hr, route oral; settings: in vivo
Summary of the method: (§2)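 Male Balb/c mice, 7 weeks old, received 3, 10 or 30 mg/kg orally as a suspension in 0.5% methylcellulose. Dosing was 30 min before and 8 h after intradermal ear injection of recombinant mouse IL-23 (500 ng in 10 μL PBS). Plasma drug levels were measured alongside this PD study, and AUC was taken over 0–24 h.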

[3] = Cmax in Balb/c mouse at 10 mg/kg, po; assay type: ADME, organism-based; parameters: dose 10 mg/kg, route oral; settings: in vivo; summary of the method: as §1
[4] = Cmax in Balb/c mouse at 3 mg/kg, po; assay type: ADME, organism-based; parameters: dose 3 mg/kg, route oral; settings: in vivo; summary of the method: as §1
[5] = Oral bioavailability in mouse at 1 mg/kg administered via cassette dose by LC-MS/MS analysis; assay type: ADME, organism-based; settings: in vivo
Summary of the method: (§3)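 Cassette oral dosing of mice at 1 mg/kg. Blood was sampled after dosing and centrifuged to give plasma. Plasma was deproteinized with acetonitrile containing internal standard, centrifuged, diluted with LC mobile phase and centrifuged again for analysis. Values are means of three determinations.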

[6] = (§4) AUC (0 to 8 hrs) in mouse at 1 mg/kg, po administered via cassette dose by LC-MS/MS analysis; assay type: ADME, organism-based; parameters: time < 8 hr, dose 1 mg/kg, route oral; settings: in vivo; summary of the method: as §3
Mus musculus [7] = species on record: Mus musculus; assay: animal or person; settings: Balb/c, po
[8] = AUC (0 to 24 hrs) in Balb/c mouse at 30 mg/kg, po; assay type: ADME, organism-based; parameters: time < 24 hr, dose 30 mg/kg, route oral; settings: in vivo; summary of the method: as §2
Mus musculus [9] = assay: Drug uptake in po dosed Balb/c mouse; assay type: ADME, organism-based; settings: in vivo; summary of the method: as §1
Mus musculus [10] = assay: Effect on IFNgamma expression in po dosed Balb/c mouse measured after 24 hrs by qRT-PCR analysis; assay type: ADME, organism-based; settings: in vivo
[11] = AUC (0 to 24 hrs) in Balb/c mouse at 10 mg/kg, po; assay type: ADME, organism-based; parameters: time < 24 hr, dose 10 mg/kg, route oral; settings: in vivo; summary of the method: as §2
Mus musculus [12] = assay: as §4; assay type: ADME, organism-based; parameters: time < 8 hr, dose 1 mg/kg, route oral; settings: in vivo, 8 h; summary of the method: as §3

`COc1ccc2c(c1)CCN(C(=O)CCCC(=O)O)[C@H]2C(=O)Nc1cc(F)c([Si](C)(C)C)c(F)c1` gave a Cmax [1] of 19000 ng/mL, an AUC(0-t) at 24 h [2] of 10700 ng·h/mL and a Cmax [3] of 7720 ng/mL. The Cmax [4] was 1630 ng/mL, the bioavailability [5] was 94% and the AUC(0-t) at 8 h [6] was 6890 ng·h/mL. The ED50 (Mus musculus [7]) was 2.8 mg/kg, the AUC(0-t) at 24 h [8] was 159000 ng·h/mL and the Drug uptake (Mus musculus [9]) was “Dose-dependent effect”. The Activity (Mus musculus [10]) was “Non-Toxic” and the AUC(0-t) at 24 h [11] was 48000 ng·h/mL.
`COc1ccc2c(c1)CCN(C(=O)CCCC(N)=O)[C@H]2C(=O)Nc1cc(F)c([Si](C)(C)C)c(F)c1` gave a bioavailability [5] of 14% and an AUC(0-t) at 8 h [6] of 92 ng·h/mL.
With `COc1ccc2c(c1)CCN(C(=O)CC1SC(=O)NC1=O)[C@H]2C(=O)Nc1cc(F)c([Si](C)(C)C)c(F)c1` (stereo not given in full) the bioavailability [5] was 13% and the AUC(0-t) at 8 h [6] was 120 ng·h/mL.
Molecule `COc1ccc2c(c1)CCN(C(=O)CCC(=O)O)[C@H]2C(=O)Nc1cc(F)c([Si](C)(C)C)c(F)c1` has a bioavailability [5] of 51% and an AUC(0-t) at 8 h [6] of 2500 ng·h/mL.
With `COc1ccc2c(c1)CCN(C(=O)c1cc(O)no1)[C@H]2C(=O)Nc1cc(F)c([Si](C)(C)C)c(F)c1` the bioavailability [5] was 11% and the AUC(0-t) at 8 h [6] was 200 ng·h/mL.
In the case of `COc1ccc2c(c1)CCN(C(=O)/C=C/C(=O)O)[C@H]2C(=O)Nc1cc(F)c([Si](C)(C)C)c(F)c1`, the bioavailability [5] is reported as 51% and the AUC(0-t) at 8 h [6] is reported as 619 ng·h/mL.
Molecule `COc1ccc([C@H](C(=O)Nc2cc(F)c([Si](C)(C)C)c(F)c2)N(C)C(=O)CCC(=O)O)cc1` has a bioavailability [5] of 8.5% and an AUC(0-t) at 8 h [6] of 162 ng·h/mL.
With `COc1ccc2c(c1)CCN(C(=O)CC(C)(O)CC(=O)O)[C@H]2C(=O)Nc1cc(F)c([Si](C)(C)C)c(F)c1` (stereo not given in full) the bioavailability [5] was 34% and the AUC(0-t) at 8 h [6] was 159 ng·h/mL.
Molecule `COc1ccc2c(c1)CCN(C(=O)CC(C)(C)CC(=O)O)[C@H]2C(=O)Nc1cc(F)c([Si](C)(C)C)c(F)c1` has a bioavailability [5] of 40% and an AUC(0-t) at 8 h [6] of 2270 ng·h/mL.
In the case of `COc1ccc([C@H](C(=O)Nc2cc(F)c([Si](C)(C)C)c(F)c2)N(C)C(=O)c2cc(O)no2)cc1`, the bioavailability [5] is reported as 18% and the AUC (Mus musculus [12]) is reported as 374 ng·h/mL.
Work on `COc1ccc2c(c1)CCN(C(=O)CCCCC(=O)O)[C@H]2C(=O)Nc1cc(F)c([Si](C)(C)C)c(F)c1` yielded a bioavailability [5] of 84% and an AUC(0-t) at 8 h [6] of 1030 ng·h/mL.
In the case of `COc1ccc2c(c1)CCN(C(=O)CC(C)CC(=O)O)[C@H]2C(=O)Nc1cc(F)c([Si](C)(C)C)c(F)c1` (stereo not given in full), the bioavailability [5] is reported as 65% and the AUC(0-t) at 8 h [6] is reported as 2500 ng·h/mL.
For `COc1ccc2c(c1)OCCN(C(=O)c1cc(O)no1)[C@H]2C(=O)Nc1cc(F)c([Si](C)(C)C)c(F)c1`, the bioavailability [5] was 9% and the AUC(0-t) at 8 h [6] was 29.5 ng·h/mL.
